Screening data (PubChem BioAssay)
Most compounds without a hit are left out; they make up all but 7.6% or so of the library.
M1 agonist – agonists of M1 muscarinic receptor. CHO-M1 cells, Fluo-4 calcium fluorescence, agonist mode; stronger effect = higher value. B-score at 10 µM. 64,000 compounds, 3% hits. AID 626;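 active = fluorescence rise, raw or as B-score row- and column-corrected plate score, outside the 99.7% band of its plate's samples, either direction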
DAT uptake mod – changed human dopamine transporter uptake under cocaine IC80; Q01959; AID 449768; LLC-PK1 hDAT cells, [14C]-dopamine uptake with cocaine IC80; actives deviate in either direction; B-score at 10 µM; 110,000 compounds, 1.3% hits;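 active = Z score or B-score, a plate-position-corrected score, falls beyond the plate's 99.7% confidence bounds, in either direction; inactive = both scores lie inside the 99.7% bounds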
Target sequence (Q01959 whole entry, looked up): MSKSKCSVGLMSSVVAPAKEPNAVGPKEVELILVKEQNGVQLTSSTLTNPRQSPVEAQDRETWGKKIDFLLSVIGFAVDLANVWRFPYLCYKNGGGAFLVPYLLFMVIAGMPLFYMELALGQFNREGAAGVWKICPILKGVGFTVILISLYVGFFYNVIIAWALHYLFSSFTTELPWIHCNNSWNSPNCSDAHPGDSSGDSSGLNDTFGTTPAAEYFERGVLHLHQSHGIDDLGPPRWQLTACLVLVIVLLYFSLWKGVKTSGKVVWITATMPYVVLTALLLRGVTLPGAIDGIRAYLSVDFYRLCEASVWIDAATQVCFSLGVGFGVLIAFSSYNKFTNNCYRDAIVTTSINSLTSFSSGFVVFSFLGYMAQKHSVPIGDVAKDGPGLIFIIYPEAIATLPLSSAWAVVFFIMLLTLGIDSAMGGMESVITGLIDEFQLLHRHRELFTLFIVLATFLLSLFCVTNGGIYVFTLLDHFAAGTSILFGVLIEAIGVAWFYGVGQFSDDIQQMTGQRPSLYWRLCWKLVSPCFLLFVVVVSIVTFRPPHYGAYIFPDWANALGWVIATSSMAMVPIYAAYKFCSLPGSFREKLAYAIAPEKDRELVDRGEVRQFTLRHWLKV
Jurkat tox 60K – cytotoxic compounds reducing Jurkat cell viability | Jurkat E6.1 viability, ATP luminescence, 48 h | inhibition, % at 4 µM | 56,000 compounds, 1.2% hits;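 active = inhibition above the mean inhibition of all tested compounds plus 3 SD, cut at about 28% in these data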
D1 mod – D1 dopamine receptor (human) allosteric modulation; B-score at 10 µM; P21728; 58,000 compounds, 5.9% hits; HEK293 D1, CRE-luciferase, dopamine EC30 potentiation; actives deviate in either direction; AID 641;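 active = luminescence count or its row- and column-corrected plate score outside the 99.7% band of the plate's sample wells, on either side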
HEK293 NFkB inh – lowers PMA/ionomycin-induced NF-kB signal in HEK293 cells; HEK-293 NF-kB luciferase reporter, luminescence; inhibition, % at 3 µM; 62,000 compounds, 0.21% hits;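 active = inhibition above the mean of all tested compounds plus 3 SD, cut at about 40% in these data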
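System – HEK-293 cells with stable firefly luciferase reporter driven by four HIV NF-kB elements · Doses – one dose, 3 µM · Schedule – 1 h compound pre-incubation, 16 h PMA/ionomycin at 37 °C · Technique – luminescence from luciferase substrate reagent · Measure – percent inhibition normalized per plate to DMSO and reference-inhibitor controls · Replicates – tested once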
M1 antag – antagonists of rat M1 muscarinic receptor | P08482 | CHO-M1 cells, Fluo-4 calcium, ACh EC80 antagonist mode; stronger effect = lower value | B-score at 10 µM | 64,000 compounds, 3.4% hits | AID 628;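 active = calcium fluorescence response, raw or row-and-column corrected B-score, differing from the plate sample mean either way at a set confidence level, mostly lower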
M1 antag confirm – confirmation of rat M1 muscarinic receptor antagonists; 1,700 compounds, 43% hits; shares compounds with M1 antag; AID 677; CHO-M1 cells, Fluo-4 calcium, ACh EC80 antagonism; stronger effect = lower value; calcium response (max-min fluorescence) at 10 µM;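 active = calcium response below the same-plate mean of wells given acetylcholine alone at its 80%-effect dose, minus 3 SD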
mGluR4 antag – acts on human mGluR4 in M1 antagonist selectivity test. shares compounds with M1 antag. CHO-mGluR4 calcium flux, Fluo-4 fluorescence, glutamate EC80; stronger effect = lower value. fluorescence response (max-min) at 10 µM. 1,700 compounds, 0.9% hits. AID 678;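 active = fluorescence response below the plate's average for near-maximal glutamate wells, less 3 SD of those wells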;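 also: raw unnormalized fluorescence span taken in the window right after glutamate addition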
Hits are given with their value.

For CC(C)[N+](C)(CCOC(=O)C1c2ccccc2Oc2ccccc21)C(C)C the results were M1 agonist inactive, DAT uptake mod inactive, D1 mod inactive, M1 antag -15.7, M1 antag confirm 19.2 and mGluR4 antag inactive.
C1CCC(CNc2c3c(nc4nnnn24)CCCC3)CC1 was read as M1 agonist inactive, DAT uptake mod inactive, HEK293 NFkB inh inactive, M1 antag -2.94, M1 antag confirm inactive and mGluR4 antag inactive.
`Nc1[nH]c(=S)[nH]c(=O)c1-c1ccccc1` gave M1 agonist inactive, DAT uptake mod inactive, Jurkat tox 60K inactive, D1 mod inactive, HEK293 NFkB inh inactive, M1 antag -2.3, M1 antag confirm inactive and mGluR4 antag inactive.
CCCCN(CC)CCNc1c(N2CCN(C(=O)OCC)CC2)c(=O)c1=O was read as M1 agonist inactive, DAT uptake mod inactive, Jurkat tox 60K inactive, HEK293 NFkB inh inactive, M1 antag -2.1, M1 antag confirm inactive and mGluR4 antag inactive.
Screening O=C(Nc1ccc(N2CCCC2)c(Cl)c1)c1cccnc1 returned DAT uptake mod inactive.
CCc1nc(NCc2cccnc2)c2oc3ccccc3c2n1 was read as DAT uptake mod inactive.
COC(=O)c1ccc(-n2nnnc2SCC(=O)N2CCCCC2)cc1 was read as DAT uptake mod inactive, Jurkat tox 60K inactive, D1 mod inactive and HEK293 NFkB inh inactive.
`Cn1cc(CN2CCN(c3ccccc3)CC2)c2ccccc21` gave M1 agonist inactive, DAT uptake mod inactive, D1 mod inactive, HEK293 NFkB inh inactive, M1 antag -4.3, M1 antag confirm 459 and mGluR4 antag inactive.
Screening CCCCNC(=O)N1CCOCCOCCN(C(=O)NCCCC)CCOCC1 returned M1 agonist inactive, DAT uptake mod inactive, D1 mod inactive, M1 antag -2.32, M1 antag confirm inactive and mGluR4 antag inactive.
`COCCNc1nc(C(C)(C)C)nc2c1nnn2Cc1ccccc1Cl` gave M1 agonist inactive, DAT uptake mod inactive, D1 mod inactive, HEK293 NFkB inh inactive and M1 antag inactive.
Screening C#CC(CC)(CC)NC(=O)c1c(C)noc1C returned M1 agonist inactive, DAT uptake mod inactive, Jurkat tox 60K inactive, D1 mod inactive, HEK293 NFkB inh inactive and M1 antag inactive.
COc1ccc(CNC(=O)CSc2nnnn2-c2ccccc2)cc1 was read as M1 agonist inactive, DAT uptake mod inactive, Jurkat tox 60K inactive, D1 mod inactive, HEK293 NFkB inh inactive, M1 antag -4.77, M1 antag confirm inactive and mGluR4 antag inactive.
Cc1ccc(-c2nc(-c3ccccc3)no2)cc1 was read as DAT uptake mod inactive.
`Cc1cccc(N2C(=O)CS/C2=N\NC(=O)c2ccc(Cl)cc2)c1C` gave DAT uptake mod inactive.
`O=C(N1CCN(CCO)CC1)N1c2ccccc2C=Cc2ccccc21` gave M1 agonist inactive, DAT uptake mod inactive, Jurkat tox 60K inactive, D1 mod inactive, HEK293 NFkB inh inactive, M1 antag -3.2, M1 antag confirm 437 and mGluR4 antag inactive.
`COC(=O)c1cccc(NC(=O)C2COc3ccccc3O2)c1C` (stereo not drawn) gave M1 agonist inactive, DAT uptake mod inactive, Jurkat tox 60K inactive, D1 mod inactive, HEK293 NFkB inh inactive and M1 antag inactive.
Cc1ccc(CN2C(=O)CSc3ccc(C(=O)NCCN4CCOCC4)cc32)cc1 was read as M1 agonist inactive, DAT uptake mod inactive, Jurkat tox 60K inactive, D1 mod inactive, HEK293 NFkB inh inactive and M1 antag inactive.
`CS(=O)(=O)N(CC(=O)N1CCc2ccccc2C1)Cc1ccc(Cl)cc1` gave DAT uptake mod inactive.
Screening CN(C1CCCCC1)S(=O)(=O)c1ccc(-n2cnnn2)cc1 returned M1 agonist inactive, DAT uptake mod inactive, Jurkat tox 60K inactive, D1 mod inactive, HEK293 NFkB inh inactive, M1 antag -2.1, M1 antag confirm inactive and mGluR4 antag inactive.
Screening COc1cccc(OC)c1C(=O)N1CCN(Cc2ccccc2C(F)(F)F)CC1 returned M1 agonist inactive, DAT uptake mod inactive, Jurkat tox 60K inactive, D1 mod inactive, HEK293 NFkB inh inactive, M1 antag -3, M1 antag confirm inactive and mGluR4 antag inactive.
`CN1CCN(C2=C(Cl)C(=O)N(c3ccc(Cl)c(Cl)c3)C2=O)CC1` gave M1 agonist inactive, DAT uptake mod inactive, D1 mod inactive, HEK293 NFkB inh inactive and M1 antag inactive.
`CN1CCN(C2=C(Cl)C(=O)N(Cc3ccccc3)C2=O)CC1` gave M1 agonist inactive, DAT uptake mod inactive, Jurkat tox 60K inactive, D1 mod inactive, HEK293 NFkB inh inactive, M1 antag -5.6, M1 antag confirm 226 and mGluR4 antag inactive.
Cc1ccccc1-c1nn2c(-c3ccccc3)nnc2s1 was read as M1 agonist inactive, DAT uptake mod inactive, M1 antag -2.7, M1 antag confirm inactive and mGluR4 antag inactive.
COCCNC(=O)CSc1nc2ccccc2c(=O)n1-c1cccc(OC)c1 was read as M1 agonist inactive, DAT uptake mod inactive, Jurkat tox 60K inactive, D1 mod inactive, HEK293 NFkB inh inactive and M1 antag inactive.
For COC(=O)c1ccc(C(=O)OC)c(NC(=O)CCc2ccc(C)o2)c1 the results were M1 agonist inactive, DAT uptake mod inactive, Jurkat tox 60K inactive, D1 mod inactive, HEK293 NFkB inh inactive and M1 antag inactive.
O=C(CCNS(=O)(=O)c1cccc2nsnc12)N1CCN(c2ccccn2)CC1 was read as M1 agonist inactive, DAT uptake mod inactive, HEK293 NFkB inh inactive, M1 antag -2, M1 antag confirm 42 and mGluR4 antag inactive.
